Consider four compounds from ChEMBL document CHEMBL5335820, “Novel quinolinepiperazinyl-aryltetrazoles targeting the blood stage of Plasmodium falciparum” (RSC Med Chem, 2024).

SMILES strings stand for the structures.

One series relates to Plasmodium berghei. The experiment in a line: Antimalarial activity against Plasmodium berghei ANKA infected in mouse model of malaria assessed as reduction in parasite infection by measuring median survival at 100 mg/kg, po. The format is functional.
For series [1], the system named is Plasmodium falciparum. In words: Antiplasmodial activity against chloroquine resistant Plasmodium falciparum INDO infected in human erythrocytes assessed as inhibition of parasite growth incubated for 72 hrs by SYBR green I staining based fluorescence plate reader analysis. The format is functional, organism-based. Particulars: Erythrocyte. In short, it runs like this: (§1)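 Pf3D7 or PfINDO was cultured in O+ human erythrocytes at 37 °C under 5% O2/5% CO2/90% N2 and ring-synchronised with 5% sorbitol. Cultures were exposed to 0–100 μM in triplicate for 72 h, with final DMSO 0.4%. After SYBR Green I lysis buffer (1 h, dark, 37 °C), fluorescence was read at 485/530 nm. Chloroquine-well counts were subtracted as background, and IC50 was obtained by non-linear regression.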

The test system of series [2] is Plasmodium falciparum. In words: Antiplasmodial activity against chloroquine sensitive Plasmodium falciparum 3D7 infected in human erythrocytes assessed as inhibition of parasite growth incubated for 72 hrs by SYBR green I staining based fluorescence plate reader analysis. The format is functional, organism-based. Particulars: 3D7, Erythrocyte. In short, it runs like this: as §1

A short description of series [3]: Resistance index, ratio of IC50 of chloroquine resistant Plasmodium falciparum INDO to chloroquine sensitive Plasmodium falciparum 3D7. The format is functional. In short, it runs like this:
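Resistance index = IC50 against PfINDO / IC50 against Pf3D7. Both IC50s came from 72 h SYBR Green I assays.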

Series [4] is described as follows: Cytotoxicity against human Huh-7 cells assessed as reduction in cell viability incubated for 24 hrs by MTT assay. The format is toxicity, cell-based. (In general: Formazan colour is commonly taken as a measure of viable cells.)
Series [5] is described as follows: Cytotoxicity against human HEK293 cells assessed as reduction in cell viability incubated for 24 hrs by MTT assay. The format is toxicity, cell-based.
Series [6] is described as follows: Selectivity index, ratio of CC50 for human Huh-7 cells to IC50 for antiplasmodial activity against chloroquine resistant Plasmodium falciparum INDO infected in human erythrocytes. The format is toxicity, cell-based. Particulars: read-out: Ratio CC50/IC50. The procedure, abridged: (§2)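 Selectivity index = CC50 / PfINDO IC50. CC50 came from MTT assays: 10^4 HEK293 or HUH7 cells per well, seeded overnight and exposed to 0–100 μM for 24 h, then MTT for 4 h at 37 °C with formazan dissolved in DMSO and read at A570. Controls were 0.8% DMSO (full growth) and 10% DMSO (zero growth).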

A short description of series [7]: Selectivity index, ratio of CC50 for human HEK293 cells to IC50 of chloroquine resistant Plasmodium falciparum INDO infected in human erythrocytes. Particulars: read-out: Ratio CC50/IC50. The format is toxicity, cell-based. The procedure, abridged:
as §2

The subject of series [8] is Plasmodium falciparum. The experiment in a line: Antiplasmodial activity against chloroquine resistant ring-stage Plasmodium falciparum INDO infected in human erythrocytes assessed as inhibition of parasite growth incubated for 12 hrs. The format is functional, organism-based. The note with it: Erythrocyte. In short, it runs like this:
(§3)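 PfINDO cultures were staged at 0–6 h (rings), 18–22 h (trophozoites), 30–34 h (early schizonts) and 40–44 h (late schizonts) post-invasion. Each was exposed to varying concentrations for 12 h, washed free of compound by centrifugation, and grown 48 h in drug-free medium. IC50 came from growth curves, with untreated culture as 100% and chloroquine-treated culture as 0% growth.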

Series [9] concerns Plasmodium falciparum. The experiment in a line: Antimalarial activity against chloroquine resistant trophozoites-stage Plasmodium falciparum INDO infected in human erythrocytes assessed as inhibition of parasite growth incubated for 12 hrs. The note with it: Erythrocyte. The format is functional, organism-based. The procedure, abridged:
as §3

In series [10] the test system is Plasmodium falciparum. In words: Antimalarial activity against chloroquine resistant early schizont Plasmodium falciparum INDO infected in human erythrocytes assessed as inhibition of parasite growth incubated for 12 hrs. The format is functional, organism-based. Particulars: Erythrocyte. The procedure, abridged: as §3
For series [11], the system named is Plasmodium falciparum. In words: Antimalarial activity against chloroquine resistant late schizont Plasmodium falciparum INDO infected in human erythrocytes assessed as inhibition of parasite growth incubated for 12 hrs. The note with it: Erythrocyte. The format is functional, organism-based. The procedure, abridged: as §3
Series [12] concerns Plasmodium falciparum. The experiment in a line: Antiplasmodial activity against chloroquine resistant Plasmodium falciparum INDO infected in human erythrocytes assessed as inhibition of parasite growth at 100 uM incubated for 72 hrs by SYBR green I staining based fluorescence plate reader analysis relative to control. The format is functional. The note with it: Erythrocyte. In short, it runs like this: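 Single-concentration screen at 100 μM against PfINDO, triplicate wells, 72 h. Final DMSO was 0.4%. Growth was read by SYBR Green I lysis (excitation 485, emission 530 nm) and expressed relative to untreated culture, taken as 100% growth.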

The subject of series [13] is Plasmodium falciparum. The experiment in a line: Antiplasmodial activity against chloroquine sensitive Plasmodium falciparum 3D7 infected in human erythrocytes assessed as inhibition of parasite growth at 100 uM incubated for 72 hrs by SYBR green I staining based fluorescence plate reader analysis relative to control. The format is functional. Particulars: 3D7, Erythrocyte. In short, it runs like this: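 Pf3D7 grown in O+ human erythrocytes at 4% haematocrit, Albumax (0.05%)-RPMI, 37 °C, 5% O2/5% CO2/90% N2, sorbitol-synchronised at ring stage. Single-point screen at 100 μM, final DMSO 0.4%, triplicate wells, 72 h. Read-out by SYBR Green I lysis buffer (Tris pH 7.5, EDTA, saponin, Triton X-100), 1 h dark at 37 °C, ex 485/em 530 nm. Growth expressed relative to untreated culture.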

In the case of `CCN(CC)CCCC(C)Nc1ccnc2cc(Cl)ccc12` (stereo not given) [CHLOROQUINE], the Survival in the series on Plasmodium berghei was 28 days.
One may read the IC50 as the point on the concentration scale where inhibition reaches its midpoint. As a reminder, the CC50 is the concentration giving 50% cytotoxicity. One may read the inhibition as the relative decrease from the control value, in per cent. In the case of `Clc1ccc(-c2nnn(CCCN3CCN(c4ccnc5cc(Cl)ccc45)CC3)n2)cc1`, the IC50 with Plasmodium falciparum [1] worked out at 2.87 µM; in the series on Plasmodium falciparum [2], 1.11 µM; in the series on Plasmodium falciparum [8], 4.07 µM; in the series with Plasmodium falciparum [9], 12.2 µM; with Plasmodium falciparum [10], 3.93 µM; with Plasmodium falciparum [11], 7.64 µM. For the same compound, in series [3], the Ratio IC50 was found to be 2.58. The CC50 at 24 h in [4] and in [5] was over 400 µM throughout. In addition, the selectivity ratio in [6] is over 139; in series [7], 139. Besides, the inhibition at 100 µM in the series on Plasmodium falciparum [12] and in the series with Plasmodium falciparum [13] was over 50% throughout.
Take `O=C(Cn1nnc(-c2ccc([N+](=O)[O-])cc2)n1)N1CCN(c2ccnc3cc(Cl)ccc23)CC1`: the IC50 with Plasmodium falciparum [1] is 2.24 µM; with Plasmodium falciparum [2] it was 1.65 µM; in the series with Plasmodium falciparum [8] it was 10.3 µM; with Plasmodium falciparum [9] it was 4.72 µM; with Plasmodium falciparum [10], 5.46 µM; in the series with Plasmodium falciparum [11], 6.29 µM. In addition, the Ratio IC50 in series [3] was determined as 1.36. In addition, the CC50 at 24 h in [4] and in [5] was over 400 µM throughout. Moreover, the selectivity ratio is over 179 in series [6] and 179 in [7]. For the same compound, the inhibition at 100 µM with Plasmodium falciparum [12] and in the series on Plasmodium falciparum [13] was over 50% each time.
Consider `Fc1ccc(-c2nnn(CCCN3CCN(c4ccnc5cc(Cl)ccc45)CC3)n2)cc1`, for which the IC50 in the series with Plasmodium falciparum [1] was 4.04 µM; in the series with Plasmodium falciparum [2], 2.07 µM; in the series on Plasmodium falciparum [8], 1.72 µM; in the series with Plasmodium falciparum [9] it was 2.8 µM; with Plasmodium falciparum [10], 1.68 µM; with Plasmodium falciparum [11], 1.85 µM. The Ratio IC50 in series [3] worked out at 1.96. Moreover, the CC50 at 24 h in series [4] and in series [5] was over 400 µM in each case. The selectivity ratio in series [6] was over 99; in series [7], 99. Moreover, the inhibition at 100 µM with Plasmodium falciparum [12] and in the series with Plasmodium falciparum [13] was over 50% in each case.
